Key:
Type in all cases: cell-based
[1] = target: wild-type α1β3γ2L GABAA receptors (Homo sapiens, UniProt P14867+P28472); conditions: […] ETO, 5 μM PRO, […] ALX (2 x EC50 tadpole LoRR)
[2] = target: T1, α1β3F293Cγ2L GABAA receptors (Homo sapiens, UniProt P14867+P28472, F318C); experiment: Substituted cysteine modification-protection; conditions: pCMBS + maximal GABA, initial concentrations, 10 μM ALX
[3] = target: T2, α1β3L297Cγ2L GABAA receptors (Homo sapiens, UniProt P14867+P28472, L322C); experiment: Substituted cysteine modification-protection; conditions: pCMBS + maximal GABA
T2 sequence (P14867 28-456): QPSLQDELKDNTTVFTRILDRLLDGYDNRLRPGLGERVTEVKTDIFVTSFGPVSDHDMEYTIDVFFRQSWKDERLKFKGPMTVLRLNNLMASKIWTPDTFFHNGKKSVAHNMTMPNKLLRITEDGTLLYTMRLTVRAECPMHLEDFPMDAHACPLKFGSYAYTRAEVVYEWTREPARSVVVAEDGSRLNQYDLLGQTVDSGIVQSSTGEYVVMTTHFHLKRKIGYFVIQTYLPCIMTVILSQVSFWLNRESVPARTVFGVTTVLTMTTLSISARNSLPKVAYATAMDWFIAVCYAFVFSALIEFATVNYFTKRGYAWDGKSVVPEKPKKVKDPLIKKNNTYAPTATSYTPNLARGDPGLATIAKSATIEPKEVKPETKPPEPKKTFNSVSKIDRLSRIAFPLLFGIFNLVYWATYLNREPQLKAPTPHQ
T2 sequence (P28472 26-473 L322C): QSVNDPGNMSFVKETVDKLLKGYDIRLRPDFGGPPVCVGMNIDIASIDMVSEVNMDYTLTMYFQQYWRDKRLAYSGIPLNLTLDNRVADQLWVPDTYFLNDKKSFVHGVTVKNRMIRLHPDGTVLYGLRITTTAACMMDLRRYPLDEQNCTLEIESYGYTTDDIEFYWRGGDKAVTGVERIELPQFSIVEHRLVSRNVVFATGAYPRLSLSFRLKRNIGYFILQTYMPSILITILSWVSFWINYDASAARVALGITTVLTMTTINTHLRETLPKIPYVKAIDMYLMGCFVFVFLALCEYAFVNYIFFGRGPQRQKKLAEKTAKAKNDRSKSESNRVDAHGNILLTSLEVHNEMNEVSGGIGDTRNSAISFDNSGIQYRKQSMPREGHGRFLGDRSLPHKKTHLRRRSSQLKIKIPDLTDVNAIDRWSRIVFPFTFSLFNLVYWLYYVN
T2 sequence (P18507 40-475 partner): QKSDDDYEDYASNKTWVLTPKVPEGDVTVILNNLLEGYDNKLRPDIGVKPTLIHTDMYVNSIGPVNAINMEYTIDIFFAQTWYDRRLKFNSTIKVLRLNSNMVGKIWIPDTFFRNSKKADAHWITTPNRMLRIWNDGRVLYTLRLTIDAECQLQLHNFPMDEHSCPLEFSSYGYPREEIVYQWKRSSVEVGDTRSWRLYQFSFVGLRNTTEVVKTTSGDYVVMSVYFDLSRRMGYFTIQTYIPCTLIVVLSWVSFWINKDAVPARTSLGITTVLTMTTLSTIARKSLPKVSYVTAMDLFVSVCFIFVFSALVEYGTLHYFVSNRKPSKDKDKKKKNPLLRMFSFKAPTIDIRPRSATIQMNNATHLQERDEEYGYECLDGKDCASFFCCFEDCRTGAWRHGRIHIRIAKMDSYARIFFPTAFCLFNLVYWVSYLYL

[4] = target: α1β3T262Cγ2L GABAA receptors (Homo sapiens, UniProt P14867+P28472, T287C); experiment: Functional effect of pCMBS exposure
[5] = target: α1β3F289Cγ2L GABAA receptors (Homo sapiens, UniProt P14867+P28472, F314C); experiment: Functional effect of pCMBS exposure
[6] = target: α1β3M286Cγ2L GABAA receptors (Homo sapiens, UniProt P14867+P28472, M311C); experiment: Functional effect of pCMBS exposure
[7] = target: α1β3T266Cγ2L GABAA receptors (Homo sapiens, UniProt P14867+P28472, T291C); experiment: Functional effect of pCMBS exposure
[8] = target: α1β3M283Cγ2L GABAA receptors (Homo sapiens, UniProt P14867+P28472, M308C); experiment: Functional effect of pCMBS exposure
[9] = target: α1β3γ2L GABAA receptors (wild-type) (Homo sapiens, UniProt P14867+P28472); experiment: Functional effect of pCMBS exposure
α1β3γ2L GABAA receptors (wild-type), sequence (P14867 28-456): as the sequence (P14867 28-456) above
α1β3γ2L GABAA receptors (wild-type), sequence (P28472 26-473): as the sequence (P28472 26-473 L322C) above, with C297L counted along it
α1β3γ2L GABAA receptors (wild-type), sequence (P18507 40-475 partner): as the sequence (P18507 40-475 partner) above

[10] = target: T2, α1β3L297Cγ2L GABAA receptors; experiment: Functional effect of pCMBS exposure
[11] = target: T3, α1β3V290Cγ2L GABAA receptors (Homo sapiens, UniProt P14867+P28472, V315C); experiment: Functional effect of pCMBS exposure
[12] = target: α1β3E298Cγ2L GABAA receptors (Homo sapiens, UniProt P14867+P28472, E323C); experiment: Functional effect of pCMBS exposure
[13] = target: α1β3G287Cγ2L GABAA receptors (Homo sapiens, UniProt P14867+P28472, G312C); experiment: Functional effect of pCMBS exposure
[14] = target: T4, α1β3F301Cγ2L GABAA receptors (Homo sapiens, UniProt P14867+P28472, F326C); experiment: Functional effect of pCMBS exposure
[15] = target: T1, α1β3F293Cγ2L GABAA receptors; experiment: Functional effect of pCMBS exposure
[16] = target: T4, α1β3F301Cγ2L GABAA receptors; experiment: Substituted cysteine modification-protection; conditions: pCMBS + maximal GABA, 10 to 20 μM ALX, 10 to 20 μM ETO
[17] = target: α1T237Cβ3γ2L GABAA receptors (Homo sapiens, UniProt P14867+P28472, T264C); experiment: Substituted cysteine modification-protection; conditions: 10 μM ALX, 10 μM ETO
[18] = target: GABAA receptors with α1Q242C mutation (Homo sapiens, UniProt P14867+P28472, Q269C); experiment: Receptor sensitivity to anesthetics; conditions: authors' unpublished data
[19] = target: T3, α1β3V290Cγ2L GABAA receptors
[20] = target: β3 subunits with Y284C mutations co-expressed with α1 and γ2L (Homo sapiens, UniProt P14867+P28472, Y309C); experiment: GABA-activated currents, two-electrode voltage clamp in Xenopus oocytes; conditions: β3Y284C co-expressed with α1 and γ2L in Xenopus oocytes
How it was run: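 Human α1 and γ2L were co-expressed with mutant β3 from mRNA (1:1:5, ~50 ng per oocyte) over 48 to 72 hours at 17 °C in ND96. […] A current of ≥ 0.5 μA was required for further experiments.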

[21] = target: T1, α1β3F293Cγ2L GABAA receptors; conditions: control modification conditions
[22] = low concentrations of anesthetics

T1 sequence (P14867 28-456): as the sequence (P14867 28-456) above
T1 sequence (P28472 26-473 F318C): as the sequence (P28472 26-473 L322C) above, with F293C, C297L counted along it
T1 sequence (P18507 40-475 partner): as the sequence (P18507 40-475 partner) above

Question: With CC(C)c1cccc(C(C)C)c1O [PRO, 2,6-diisopropylphenol] as the compound, how does the “enhancement of gating of receptors activated with EC5 GABA” value [1] read?
Answer: similarly enhance

Question: And the “effect on apparent rate of pCMBS modification” value (“effect on apparent rate” for short) [2]?
Answer: accelerated

Question: And the “effect on apparent rate” value [3, 22]?
Answer: unaffected

Question: O=S(=O)([O-])c1cc[c]([Hg][Cl])cc1.[Na+] [pCMBS, Para-chloromercuribenzenesulfonic acid sodium salt] was tested. Which “Maximal Effect of pCMBS Modification (range): Reduce max current” value [4] did it give?
Answer: Reduce max current (95–99%)

Question: And the “effect of pCMBS exposure on activation by GABA” value ([4]; low and high GABA)?
Answer: similarly reduced activation by both low and high GABA

Question: And the “Maximal Effect of pCMBS Modification (range): ↑ lo/hi GABA response” value (“Maximal Effect … ↑ lo/hi GABA response” below) [5]?
Answer: ↑ lo/hi GABA response (2.8 to 4.0-fold)

Question: What about the “Maximal Effect … ↑ lo/hi GABA response” value [6] of the same compound?
Answer: ↑ lo/hi GABA response (5.8 to 7.8-fold)

Question: And the “Maximal Effect … ↑ lo/hi GABA response” value [7]?
Answer: ↑ lo/hi GABA response (10 to 13-fold)

Question: What about the “Maximal Effect of pCMBS Modification (range)” value [8] of the same compound?
Answer: No effect

Question: What about the “Maximal Effect of pCMBS Modification (range)” value [9] of the same compound?
Answer: No effect

Question: What about the “effect of pCMBS exposure on receptor function” value ([9]; pCMBS at 1 mM for 60 s) of the same compound?
Answer: unaffected

Question: What about the “Maximal Effect … ↑ lo/hi GABA response” value [10] of the same compound?
Answer: ↑ lo/hi GABA response (5.5 to 7.2-fold)

Question: What about the “Maximal Effect … ↑ lo/hi GABA response” value [11] of the same compound?
Answer: ↑ lo/hi GABA response (2.3 to 3.1-fold)

Question: And the “Maximal Effect … ↑ lo/hi GABA response” value [12]?
Answer: ↑ lo/hi GABA response (3.5 to 5.5-fold)

Question: What about the “Maximal Effect … ↑ lo/hi GABA response” value [13] of the same compound?
Answer: ↑ lo/hi GABA response (2.3 to 3.5-fold)

Question: And the “Maximal Effect … ↑ lo/hi GABA response” value [14]?
Answer: ↑ lo/hi GABA response (3.8 to 4.9-fold)

Question: And the “Maximal Effect … ↑ lo/hi GABA response” value [15]?
Answer: ↑ lo/hi GABA response (2.6 to 4.3-fold)

Question: What does the source list for CCOC(=O)c1cncn1[C@H](C)c1ccccc1 [ETO, R-Etomidate]?
Answer: effect on apparent rate of pCMBS modification [16]: unaffected; effect on pCMBS modification rates [17]: inhibited modification; receptor sensitivity to anesthetic [18]: insensitivity to ALX, but not to ETO; enhancement of gating of receptors activated with EC5 GABA [1]: similarly enhance; effect on apparent rate of pCMBS modification [2]: accelerated; effect on apparent rate of pCMBS modification ([3]; 50 μM ALX vs. 50 μM ETO): inhibition by ALX, but not ETO; effect on apparent rate of pCMBS modification [3, 22]: unaffected

Question: For C=CCC1(c2cccc(C3(C(F)(F)F)N=N3)c2)C(=O)NC(=O)N(C)C1=O (stereo not drawn) [mTFD-MPAB, R-allyl-m-trifluoromethyl-mephobarbital], which “effect on apparent rate” value [19] is on record?
Answer: unaffected

Question: How did the GABA-activated currents [20] turn out when NCCCC(=O)O [GABA, γ-Aminobutyric acid] was run?
Answer: No GABA-activated currents were detected

Question: And the “fraction of receptors activated by maximal GABA” value [21]?
Answer: about 16%
